Measurements: ChEMBL document CHEMBL1143593, “In vitro metabolism of phenoxypropoxybiguanide analogues in human liver microsomes to potent antimalarial dihydrotriazines” (J Med Chem, 2005)
Converted amounts (≈) assume the structure as drawn.

Tests used:
[1] = Maximum velocity against human liver microsomes; (n=6); format: ADME, Microsome
In short: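 Pooled human liver microsomes, 1 mg/mL, in NADPH regenerating buffer (1.25 mM βNADP+, 3.3 mM glucose-6-phosphate, 3.3 mM MgCl2). Mix preincubated 5 min at 37 °C, then started with glucose-6-phosphate dehydrogenase (1 unit/mL final). Substrate at 25–500 µM, 90 min at 37 °C. Stopped with ice-cold acetonitrile containing internal standard. Dihydrotriazine metabolite quantified by LC-MS/MS against synthetic standard curves. Vmax from Michaelis–Menten nonlinear fit using only ≤200 µM data, n=6.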

Plasmodium falciparum [2] = assay: In vitro antimalarial activity for DHFR mutant, chloroquine and pyrimethamine-resistant Plasmodium falciparum W2
Plasmodium falciparum [3] = assay: In vitro antimalarial activity for DHFR wild-type, chloroquine and pyrimethamine-sensitive Plasmodium falciparum D6; format: functional, organism-based
In short: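 [3H]-hypoxanthine incorporation assay in folate-free medium. Two-fold dilutions; range 5000 (or 2500) ng/mL to 5 pg/mL for parent biguanides, 5 ng/mL to 5 fg/mL for dihydrotriazine metabolites. DMSO ≤0.002%. 37 °C under 90% N2/5% CO2/5% O2; label added at 48 h, harvest at 72 h, scintillation counting. Triplicate on three occasions; IC50 by sigmoid nonlinear regression versus drug-free controls.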

| Compound | Vmax [1] [nmol/min/mg] | IC50 (Plasmodium falciparum [2]) [ng/mL] | IC50 (Plasmodium falciparum [3]) [ng/mL] |
| --- | --- | --- | --- |
| CC(C)NC(=N)NC(=N)NOCCCOc1ccc(Cl)c(Cl)c1 | 27.7 | 2550 (≈ 7040 nM) | 845 (≈ 2330 nM) |
| CC1(C)N=C(N)N=C(N)N1OCCCOc1ccccc1OC(F)(F)F |  | 0.053 (≈ 0.141 nM) | 0.022 (≈ 0.0586 nM) |
| CC(C)/N=C(N)/N=C(/N)NOCCCOc1ccc(C(F)(F)F)cc1Cl | 15.4 | > 5000 | 2230 (≈ 5640 nM) |
| CC1(C)N=C(N)N=C(N)N1OCCCOc1ccc(OCC(F)(F)F)cc1Cl |  | 0.081 (≈ 0.191 nM) | 0.022 (≈ 0.0519 nM) |
| CC1(C)N=C(N)N=C(N)N1OCCCOc1ccc(OC(F)(F)F)cc1 |  | 0.052 (≈ 0.139 nM) | 0.01 (≈ 0.0266 nM) |
| CC1(C)N=C(N)N=C(N)N1OCCCOc1ccc(Cl)c(Cl)c1 |  | 0.028 (≈ 0.0777 nM) | 0.009 (≈ 0.025 nM) |
| CC(C)/N=C(N)/N=C(/N)NOCCCOc1ccc(OCC(F)(F)F)cc1 | 18.7 | > 5000 | > 2500 |
| CC(C)NC(=N)NC(=N)NOCCCOc1cc(Cl)c(Cl)cc1Cl | 11.6 | 3790 (≈ 9540 nM) | 877 (≈ 2210 nM) |
| CCc1nc(N)nc(N)c1-c1ccc(Cl)cc1 [PYRIMETHAMINE] |  | 130 (≈ 523 nM) | 1.2 (≈ 4.82 nM) |
| N=C(NOCCCOc1ccc(OC(F)(F)F)cc1)NC(=N)NC1CC1 |  | > 5000 | > 2500 |
| CC1(C)N=C(N)N=C(N)N1c1ccc(Cl)cc1 [CYCLOGUANIL] |  | > 2.5 | 0.328 (≈ 1.3 nM) |
| CC1(C)N=C(N)N=C(N)N1OCCCOc1ccc(C(F)(F)F)cc1 |  | 0.063 (≈ 0.175 nM) | 0.01 (≈ 0.0278 nM) |
| CC(C)/N=C(N)/N=C(/N)NOCCCOc1ccccc1OC(F)(F)F | 13.3 | > 5000 | > 2500 |
| [H]/N=C(\N/C(=N/[H])Nc1ccc(Cl)cc1)NC(C)C [PROGUANIL] | 19.6 | > 5000 | > 5000 |
| CC(C)NC(=N)NC(=N)NOCCCOc1ccc(OC(F)(F)F)cc1 | 13.5 | > 5000 | > 2500 |
| CC1(C)N=C(N)N=C(N)N1OCCCOc1ccc(OC(F)(F)F)cc1Cl |  | 0.031 (≈ 0.0756 nM) | 0.01 (≈ 0.0244 nM) |
| CC(C)/N=C(N)/N=C(/N)NOCCCOc1ccc(C(F)(F)F)cc1 | 10.8 | > 5000 | > 2500 |
| CC1(C)N=C(N)N=C(N)N1OCCCOc1cc(Cl)c(Cl)cc1Cl |  | 0.016 (≈ 0.0405 nM) | 0.02 (≈ 0.0507 nM) |
